Measured values: ChEMBL document CHEMBL4673245, “Discovery of AZD9833, a Potent and Orally Bioavailable Selective Estrogen Receptor Degrader and Antagonist” (J Med Chem, 2020)
The source made the active and inactive calls. No cut-off for these calls is given here.

Experiments:
[1] = biological target: T1, Estrogen receptor (Homo sapiens) (UniProt P03372); assay: Induction of ERalpha degradation in human CAMA1 cells assessed as decrease in ER-alpha level at 0.1 uM by Western blot analysis relative to fulvestrant; format: cell-based; design: scale not given: the % may be the effect or the level left; settings: CAMA-1
T1 sequence (whole entry): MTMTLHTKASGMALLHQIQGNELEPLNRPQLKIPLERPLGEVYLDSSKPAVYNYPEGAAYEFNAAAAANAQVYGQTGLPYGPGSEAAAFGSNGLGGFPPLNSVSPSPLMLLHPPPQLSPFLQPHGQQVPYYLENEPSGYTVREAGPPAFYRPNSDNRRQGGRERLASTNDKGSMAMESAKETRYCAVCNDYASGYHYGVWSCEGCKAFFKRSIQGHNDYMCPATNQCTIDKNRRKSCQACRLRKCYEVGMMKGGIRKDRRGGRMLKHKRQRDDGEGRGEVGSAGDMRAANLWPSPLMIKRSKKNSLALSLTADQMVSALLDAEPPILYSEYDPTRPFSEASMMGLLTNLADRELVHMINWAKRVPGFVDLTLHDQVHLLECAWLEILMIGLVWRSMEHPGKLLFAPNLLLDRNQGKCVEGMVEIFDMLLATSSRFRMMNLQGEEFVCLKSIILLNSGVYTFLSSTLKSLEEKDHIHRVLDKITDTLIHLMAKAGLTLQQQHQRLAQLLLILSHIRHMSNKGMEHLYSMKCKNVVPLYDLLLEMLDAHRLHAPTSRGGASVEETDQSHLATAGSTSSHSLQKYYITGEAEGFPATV
Summary of the method: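 Western blot for ERα in MCF-7 and CAMA-1 cells after treatment at 0.1 µM. ER level is expressed as % degradation relative to fulvestrant, from a single experiment (n = 1).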

[2] = biological target: T1, Estrogen receptor (Homo sapiens); assay: Induction of ERalpha degradation in human MCF7 cells assessed as decrease in ER-alpha level at 0.1 uM by Western blot analysis relative to fulvestrant; format: cell-based; design: scale not given: the % may be the effect or the level left
[3] = Intrinsic clearance in human hepatocytes assessed per million cells; format: ADME, cell-based, Hepatocyte; settings: read-out: CLH
Summary of the method: (§1)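 Hepatocyte intrinsic clearance measured from DMSO stock in isolated hepatocytes diluted to 1x10⁶ cells/mL; rate expressed as µl/min/10⁶ cells.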

[4] = Intrinsic clearance in rat hepatocytes assessed per million cells; format: ADME, cell-based, Hepatocyte; settings: read-out: CLH; summary of the method: as §1
[5] = Fraction unbound in human plasma by equilibrium dialysis method; format: ADME, cell-free
Summary of the method: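 Fraction unbound measured from DMSO stock by equilibrium dialysis in 10% human plasma.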

[6] = Lipophilicity, log D of the compound in buffer and octanol at pH 7.4 by shake flask method; format: physicochemical
Summary of the method: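 logD at pH 7.4 by shake flask, buffer/octanol volume ratio 100:1.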

[7] = biological target: T2, Estrogen receptor (Homo sapiens, UniProt P03372); assay: Induction of ERalpha degradation in human MCF7 cells assessed as decrease in ER-alpha level incubated for 18 to 24 hrs by Alexa fluor 488/Hoechst staining based immunofluorescence imaging analysis; format: cell-based
T2 sequence (P03372 whole entry): T1 sequence (whole entry)
Summary of the method: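 ER degradation in MCF-7 cells via cellular degradation assay; n ≥ 2, degradation also expressed as %Dmax relative to fulvestrant.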

[8] = biological target: T2, Estrogen receptor; assay: Displacement of fluormone ES2 green reagent from human GST-tagged ERalpha LBD (282 to 595 residues) expressed in baculovirus infected insect cells incubated for 1 hrs by TR-FRET Lanthascreen assay
[9] = biological target: T1, Estrogen receptor (Homo sapiens); assay: Induction of ERalpha degradation in human MCF7 cells assessed as maximum degradation incubated for 18 to 24 hrs by Alexa fluor 488/Hoechst staining based immunofluorescence imaging analysis relative to fulvestrant; format: cell-based; settings: time lower […], time upper […]
[10] = biological target: Cytochrome P450 2C9 (Homo sapiens, UniProt P11712); assay: Inhibition of CYP2C9 in human liver microsomes; format: ADME; settings: human, microsomes
Sequence of Cytochrome P450 2C9 (P11712 whole entry, canonical isoform): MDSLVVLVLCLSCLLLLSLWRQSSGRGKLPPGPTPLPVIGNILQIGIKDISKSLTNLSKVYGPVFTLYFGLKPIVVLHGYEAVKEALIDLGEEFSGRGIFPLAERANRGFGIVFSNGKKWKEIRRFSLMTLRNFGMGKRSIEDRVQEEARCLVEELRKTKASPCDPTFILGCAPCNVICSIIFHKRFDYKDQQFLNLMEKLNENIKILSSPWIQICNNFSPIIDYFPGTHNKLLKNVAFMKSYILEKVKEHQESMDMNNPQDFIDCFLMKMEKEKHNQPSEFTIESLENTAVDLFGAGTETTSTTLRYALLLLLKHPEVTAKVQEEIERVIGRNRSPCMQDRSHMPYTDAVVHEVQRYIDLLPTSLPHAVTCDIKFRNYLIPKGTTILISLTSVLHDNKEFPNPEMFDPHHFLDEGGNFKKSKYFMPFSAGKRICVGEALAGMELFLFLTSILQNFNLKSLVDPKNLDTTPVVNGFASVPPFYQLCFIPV
Summary of the method: (§2)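 High-throughput human liver microsome panel of five CYP isoforms; inhibition reported as IC50.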

[11] = biological target: Cytochrome P450 2C19 (Homo sapiens, UniProt P33261); assay: Inhibition of CYP2C19 in human liver microsomes; format: ADME; settings: human, microsomes; summary of the method: as §2
Sequence of Cytochrome P450 2C19 (P33261 whole entry): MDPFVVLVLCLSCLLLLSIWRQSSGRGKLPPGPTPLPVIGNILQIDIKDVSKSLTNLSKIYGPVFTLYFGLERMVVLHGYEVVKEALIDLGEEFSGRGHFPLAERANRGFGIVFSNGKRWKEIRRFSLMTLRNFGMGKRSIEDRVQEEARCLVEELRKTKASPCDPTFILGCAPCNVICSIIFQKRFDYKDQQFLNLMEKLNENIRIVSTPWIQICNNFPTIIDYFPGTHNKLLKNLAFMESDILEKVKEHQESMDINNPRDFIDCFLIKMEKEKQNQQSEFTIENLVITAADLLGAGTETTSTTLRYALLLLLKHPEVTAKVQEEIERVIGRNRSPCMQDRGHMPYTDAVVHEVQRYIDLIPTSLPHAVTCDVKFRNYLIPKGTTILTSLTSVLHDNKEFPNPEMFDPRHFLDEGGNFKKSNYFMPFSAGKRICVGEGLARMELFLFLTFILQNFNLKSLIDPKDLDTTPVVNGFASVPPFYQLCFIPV

[12] = biological target: T3, Cytochrome P450 1A2 (Homo sapiens, UniProt P05177); assay: Inhibition of CYP1A2 in human liver microsomes; format: ADME; settings: human, microsomes; summary of the method: as §2
T3 sequence (P05177 whole entry): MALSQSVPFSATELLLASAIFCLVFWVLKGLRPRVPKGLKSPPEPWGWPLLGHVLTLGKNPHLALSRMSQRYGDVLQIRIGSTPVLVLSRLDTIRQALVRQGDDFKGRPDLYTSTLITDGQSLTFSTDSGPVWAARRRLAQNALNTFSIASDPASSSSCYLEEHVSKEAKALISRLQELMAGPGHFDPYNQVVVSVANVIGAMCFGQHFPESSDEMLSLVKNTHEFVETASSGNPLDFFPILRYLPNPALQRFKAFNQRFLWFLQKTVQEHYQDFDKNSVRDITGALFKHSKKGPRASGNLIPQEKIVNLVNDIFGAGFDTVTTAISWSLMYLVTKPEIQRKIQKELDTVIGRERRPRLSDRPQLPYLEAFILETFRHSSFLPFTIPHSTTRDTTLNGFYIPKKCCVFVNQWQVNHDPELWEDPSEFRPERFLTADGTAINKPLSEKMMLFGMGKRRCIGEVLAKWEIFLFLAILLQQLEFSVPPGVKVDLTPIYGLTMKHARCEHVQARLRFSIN

[13] = Dissociation constant, dibasic pKa of compound in 0.1 M potassium chloride in presence of piperidine by UV-vis spectroscopy; format: physicochemical
[14] = Oral bioavailability in rat at 1 mg/kg; format: ADME, organism-based; settings: in vivo
Summary of the method: (§3)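 Rat PK: single IV dose 0.5 mg/kg and oral dose 1 mg/kg, formulated in 5% DMSO:95% hydroxypropyl-β-cyclodextrin (30% w/v), dosed at 1 mL/kg IV and 4 mL/kg PO.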

[15] = Half-life in rat at 0.5 mg/kg, iv or 1 mg/kg, po; format: ADME, organism-based; settings: in vivo; summary of the method: as §3
[16] = Volume of distribution at steady state in rat at 0.5 mg/kg, iv or 1 mg/kg, po; format: ADME, organism-based; settings: in vivo, read-out: Vdss
Summary of the method: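 Rat dosed IV at 0.5 mg/kg and PO at 1 mg/kg, both formulated in 5% DMSO:95% hydroxypropyl-β-cyclodextrin (30% w/v), at 1 mL/kg IV and 4 mL/kg PO. Vdss (L/kg) derived from the pharmacokinetic profile after dosing.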

[17] = Clearance in rat at 0.5 mg/kg, iv or 1 mg/kg, po; format: ADME, organism-based; settings: in vivo; summary of the method: as §3
[18] = biological target: Cytochrome P450 3A4 (Homo sapiens, UniProt P08684); assay: Inhibition of CYP3A4 in human liver microsomes; format: ADME; summary of the method: as §2
Sequence of Cytochrome P450 3A4 (P08684 whole entry): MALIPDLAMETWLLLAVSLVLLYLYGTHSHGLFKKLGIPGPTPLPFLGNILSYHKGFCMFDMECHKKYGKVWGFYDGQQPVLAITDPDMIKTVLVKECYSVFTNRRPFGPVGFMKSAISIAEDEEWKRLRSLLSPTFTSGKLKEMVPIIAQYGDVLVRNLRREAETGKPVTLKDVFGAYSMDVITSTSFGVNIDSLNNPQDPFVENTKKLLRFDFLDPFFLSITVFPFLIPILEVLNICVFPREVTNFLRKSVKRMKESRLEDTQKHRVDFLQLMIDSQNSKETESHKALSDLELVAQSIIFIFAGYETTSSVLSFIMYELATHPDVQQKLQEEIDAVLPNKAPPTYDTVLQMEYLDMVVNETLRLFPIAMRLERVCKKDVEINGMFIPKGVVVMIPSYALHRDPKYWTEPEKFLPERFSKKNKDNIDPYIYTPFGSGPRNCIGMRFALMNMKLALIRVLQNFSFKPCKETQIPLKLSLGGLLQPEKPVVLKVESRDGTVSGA

[19] = biological target: Cytochrome P450 2D6 (Homo sapiens, UniProt P10635); assay: Inhibition of CYP2D6 in human liver microsomes; format: ADME; summary of the method: as §2
Sequence of Cytochrome P450 2D6 (P10635 whole entry): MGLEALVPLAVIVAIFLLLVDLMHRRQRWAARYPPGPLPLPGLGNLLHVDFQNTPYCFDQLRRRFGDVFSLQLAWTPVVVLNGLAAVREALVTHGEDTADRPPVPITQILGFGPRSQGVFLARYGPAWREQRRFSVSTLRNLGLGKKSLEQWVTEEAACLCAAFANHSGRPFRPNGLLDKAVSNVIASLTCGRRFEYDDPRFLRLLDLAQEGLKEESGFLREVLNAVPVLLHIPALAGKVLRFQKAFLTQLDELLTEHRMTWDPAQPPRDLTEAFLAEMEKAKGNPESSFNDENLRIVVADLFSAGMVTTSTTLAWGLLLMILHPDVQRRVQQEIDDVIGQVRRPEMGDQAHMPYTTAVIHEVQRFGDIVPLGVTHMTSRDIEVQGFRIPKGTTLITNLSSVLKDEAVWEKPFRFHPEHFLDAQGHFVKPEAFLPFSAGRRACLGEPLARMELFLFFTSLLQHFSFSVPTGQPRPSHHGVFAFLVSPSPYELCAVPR

[20] = Dissociation constant, dibasic pKa of compound in 0.1 M potassium chloride in presence of azetidine by UV-vis spectroscopy; format: physicochemical
[21] = Fraction unbound in dog plasma; format: ADME, cell-free, Canis lupus familiaris
[22] = Fraction unbound in mouse plasma; format: ADME, cell-free
[23] = Fraction unbound in rat plasma; format: ADME, cell-free
[24] = Solubility of compound in phosphate buffer at pH 7.4 incubated for 24 hrs at 25 degree C; format: physicochemical
Summary of the method: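 Aqueous phosphate buffer pH 7.4, compound added from DMSO stock, equilibrated 24 h at 25 °C.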

[25] = test system: MCF7; assay: Antitumor activity against human […] cells xenografted in CB17 SCID mouse assessed as tumor regression at 5 mg, po administered via gavage three times a week for 21 days; format: functional, organism-based; settings: time 21.0 day
[26] = test system: Mus musculus; assay: In vivo antagonist activity at ERalpha in human MCF7 cells xenografted CB17 SCID mouse assessed as decrease in PR expression level at 5 mg, po administered via gavage three times a week for 21 days measured 24 hrs post last dose by Western blot analysis; format: functional, organism-based; settings: time 21.0 day
[27] = biological target: Voltage-gated inwardly rectifying potassium channel KCNH2 (Homo sapiens, UniProt Q12809); assay: Inhibition of human ERG by plate-based planar patch clamp technique
Sequence of Voltage-gated inwardly rectifying potassium channel KCNH2 (Q12809 whole entry): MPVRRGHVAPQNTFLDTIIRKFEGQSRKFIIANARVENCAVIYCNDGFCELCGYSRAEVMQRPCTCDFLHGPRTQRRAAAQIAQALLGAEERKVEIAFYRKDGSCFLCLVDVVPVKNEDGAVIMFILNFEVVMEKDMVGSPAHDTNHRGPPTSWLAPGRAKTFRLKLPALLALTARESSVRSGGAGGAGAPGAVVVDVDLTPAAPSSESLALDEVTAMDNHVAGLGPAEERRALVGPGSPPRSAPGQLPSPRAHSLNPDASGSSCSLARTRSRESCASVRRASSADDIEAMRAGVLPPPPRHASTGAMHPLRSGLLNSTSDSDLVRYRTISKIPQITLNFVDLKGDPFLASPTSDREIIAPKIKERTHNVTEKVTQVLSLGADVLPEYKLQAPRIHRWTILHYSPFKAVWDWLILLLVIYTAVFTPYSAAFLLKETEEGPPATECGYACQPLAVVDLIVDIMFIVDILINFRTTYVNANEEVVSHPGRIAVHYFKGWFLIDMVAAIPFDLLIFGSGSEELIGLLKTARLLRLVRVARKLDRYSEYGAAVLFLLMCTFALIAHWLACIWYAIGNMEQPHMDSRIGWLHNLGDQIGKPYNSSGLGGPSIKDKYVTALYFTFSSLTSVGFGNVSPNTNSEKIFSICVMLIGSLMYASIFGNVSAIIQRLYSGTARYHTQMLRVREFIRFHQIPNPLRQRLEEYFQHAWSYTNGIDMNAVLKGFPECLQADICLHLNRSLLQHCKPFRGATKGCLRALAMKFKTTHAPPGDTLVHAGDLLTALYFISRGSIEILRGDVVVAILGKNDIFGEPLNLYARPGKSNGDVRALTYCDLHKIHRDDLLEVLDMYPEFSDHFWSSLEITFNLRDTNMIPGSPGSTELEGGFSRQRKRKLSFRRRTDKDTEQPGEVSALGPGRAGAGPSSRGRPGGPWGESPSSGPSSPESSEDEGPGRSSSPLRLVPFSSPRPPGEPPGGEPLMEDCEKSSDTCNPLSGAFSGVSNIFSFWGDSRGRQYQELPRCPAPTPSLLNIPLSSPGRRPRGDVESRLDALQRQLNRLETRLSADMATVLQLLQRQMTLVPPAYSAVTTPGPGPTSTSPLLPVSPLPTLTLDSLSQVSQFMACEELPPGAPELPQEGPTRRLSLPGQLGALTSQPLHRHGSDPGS
Summary of the method: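 hERG tail current inhibition recorded on a plate-based planar patch clamp system; IC50 reported.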

Row | Compound | Activity [1] [%] | Activity [2] [%] | hepatocyte CLint [3] [µL/min/1e6 cells] | hepatocyte CLint [4] [µL/min/1e6 cells] | fraction unbound [5] | logD [6] | IC50 [7] [nM] | IC50 [8] [nM] | Emax [9] [%] | other results
1 | C[C@@H]1Cc2c(ccc3[nH]ncc23)[C@@H](c2c(F)cc(OCCN3CC(CF)C3)cc2F)N1CC(C)(C)F | 66 | 84 | 8 | 88 | 0.008 | 4.4 | 0.126 | 1 | – | –
2 | CC(C)CN1[C@H](c2ccc(OCCN3CC(CF)C3)cc2)c2ccc3[nH]ncc3c2C[C@H]1C | – | – | 8 | 66 | 0.11 | 3.4 | 0.158 | 2 | 99 | –
3 | COc1cc(NC2CN(CCCF)C2)ccc1[C@@H]1c2ccc3[nH]ncc3c2C[C@@H](C)N1CC1(F)CC1 | 84 | 89 | – | 7 | 0.34 | – | 0.316 | 7.94 | 96 | inhibition (INH) [10]: Not Active; inhibition (INH) [11]: Not Active; inhibition (INH) [12]: Not Active; pKa [13]: 7.8; bioavailability [14]: 3%; half-life [15]: 11 h; Vd [16]: 71 L/kg; clearance [17]: 7.5 L/h/kg; IC50 [18]: 11000 nM; IC50 [19]: 1200 nM; pKa [20]: 8.7; fraction unbound [21]: 0.22; fraction unbound [22]: 0.39; fraction unbound [23]: 0.51; solubility at 24 h [24]: > 900 µM
4 | C[C@@H]1Cc2c(ccc3[nH]ccc23)[C@@H](c2ccc(NC3CN(CCCF)C3)cn2)N1CC(F)(F)F | 85 | 98 | 3 | 10 | 0.073 | 3.2 | 0.158 | 3.16 | 98 | –
5 | CC(C)CN1[C@H](c2ccc(OCCN3CC(CF)C3)cn2)c2ccc3[nH]ncc3c2C[C@H]1C | – | – | 8 | 41 | 0.19 | 3.2 | 0.398 | 10 | 99 | –
6 | C[C@]12CC[C@@H]3c4ccc(O)cc4C[C@@H](CCCCCCCCC[S+]([O-])CCCC(F)(F)C(F)(F)F)[C@H]3[C@@H]1CC[C@@H]2O (stereo partly drawn) | – | – | – | – | – | – | – | – | – | Activity [25]: Active; Activity [26]: Active
7 | C[C@@H]1Cc2c(ccc3[nH]ncc23)[C@@H](c2ccc(OCCN3CC(CF)C3)cn2)N1CC(F)(F)F | 80 | 91 | 3 | 45 | 0.22 | 3 | 0.398 | 1.26 | 96 | –
8 | COc1cc(OCCN2CC(CF)C2)ccc1[C@@H]1c2ccc3[nH]ncc3c2C[C@@H](C)N1CC(C)(C)F | 74 | 69 | 12 | 28 | 0.065 | 3.6 | – | 3.16 | 95 | –
9 | C[C@@H]1Cc2c(ccc3[nH]ncc23)[C@@H](c2ccc(N[C@H]3CCN(CCCF)C3)cn2)N1CC(F)(F)F | 104 | 95 | 5 | 22 | 0.18 | 3 | 0.126 | 2.51 | 99 | IC50 [27]: 13000 nM
10 | C[C@@H]1Cc2c(ccc3[nH]ncc23)[C@@H](c2ccc(OCCN3CC(CF)C3)cn2)N1CC1(F)CC1 | 87 | 75 | 8 | 38 | 0.34 | – | 0.398 | 1.26 | 98 | –
11 | CC(C)CN1[C@H](c2c(F)cc(OCCN3CC(CF)C3)cc2F)c2ccc3[nH]ncc3c2C[C@H]1C | – | – | 9 | 74 | 0.004 | 4.6 | 0.2 | 0.794 | 99 | –
12 | C[C@@H]1Cc2c(ccc3[nH]ncc23)[C@@](C)(c2ccc(NC3CN(CCCF)C3)cn2)N1CC(F)F | – | – | – | 114 | 0.1 | – | 1 | 10 | 96 | IC50 [27]: 13000 nM
